Measurements taken from paper PMC2919362 (Chemical biology & drug design, 2010).
Where no end group is shown, it is not given here. The star is where a group is joined. 5FAM = O=C1OC2(c3ccc(O)cc3Oc3cc(O)ccc32)c2ccc(C(=O)*)cc21; Farnesyl = CC(C)=CCC/C(C)=C/CC/C(C)=C/C*

Columns and labels:
D1TNC1 astrocytes [1] = assay: Flow cytometry of peptide uptake in D1TNC1 astrocytes; type: cell-based, rat; settings: 1 μM, 2 h, 37°C, trypsinized 15 min, triplicate (Figure 6)
PC-12 cells [2] = assay: Flow cytometry of peptide uptake in PC-12 cells; type: cell-based, rat; settings: 1 μM, 2 h, 37°C, trypsinized 15 min, triplicate (Figure 6)
COS-1 cells = assay: CLSM of peptide uptake in live COS-1 cells; type: cell-based, African green monkey; settings: 1 μM, 2 h, live cells (Figure 4A)
Outline: (§1)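 Live-cell confocal imaging. Cells were seeded at 7.8 × 10^3 cells/cm2 and grown to about 50% confluency (about 24 h), then washed twice with PBS. Peptide (5-Fam labelled) was incubated in serum-free DMEM at 37°C, 5.0% CO2. Nuclei were stained with Hoechst 34580 (1 μg/mL final, last 20 min) and membranes with WGA–Alexa Fluor 594 (5 μg/mL final, last 10 min). Cells were then washed twice and imaged with a 60X objective; emission was read at 520/450/620 nm.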

NIH/3T3 fibroblast cells = assay: CLSM of peptide uptake in live NIH/3T3 fibroblasts; type: cell-based, Swiss mouse; settings: 1 μM, 2 h, live cells (Figure 4B)
Outline: as §1

D1TNC1 astrocytes [3] = assay: CLSM of peptide uptake in live D1TNC1 astrocytes; type: cell-based, rat; settings: 1 μM, 2 h, live cells (Figure 4C)
Outline: as §1

PC-12 cells [4] = assay: CLSM of peptide uptake in PC-12 differentiated neurons; type: cell-based, rat; settings: 1 μM, 2 h, live cells (Figure 4D)
Outline: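 Neuronal differentiation and imaging. PC-12 cells were seeded at 3.9 × 10^3 cells/cm2 on poly-lysine plates and grown for 24 h. They were serum-starved for 24 h in F12K + 1% HS, then differentiated with 100 ng/mL β-NGF in the same medium for 6–8 days, refreshed every 2 days. Labelled peptide was incubated in F12K + 1% HS at 37°C, 5.0% CO2, with Hoechst 34580 and WGA–Alexa Fluor 594 counterstains. Live cells were imaged by confocal microscopy (60X).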

| Substance | entry into astrocytes compared with HeLa cells (flow cytometry) (D1TNC1 astrocytes [1]) | entry into PC12 cells compared with HeLa cells (flow cytometry) (PC-12 cells [2]) | uptake in COS-1 cells (CLSM) (COS-1 cells) | uptake in NIH/3T3 fibroblast cells (CLSM) (NIH/3T3 fibroblast cells) | uptake in D1TNC1 astrocytes (CLSM) (D1TNC1 astrocytes [3]) | uptake in PC-12 cells (CLSM) (PC-12 cells [4]) |
| --- | --- | --- | --- | --- | --- | --- |
| 5-Fam-KKSRRC(S-decyl)VLS [5b] | efficiency comparable to that observed with HeLa cells | efficiency comparable to that observed with HeLa cells |  |  |  |  |
| 5FAM-KKSRRC(Farnesyl)VLS [4b] |  |  | moderate uptake | moderate uptake | significant uptake | significant uptake |
